Laboratory results published in ChEMBL document CHEMBL4346672, “Antimicrobial and KPC/AmpC inhibitory activity of functionalized benzosiloxaboroles” (Eur J Med Chem, 2019).
Values after ≈ are worked out from the molar mass of the structure shown. Active and inactive are the calls of the source. No cut-off for these calls is given here.

Legend:
[1] = test system: Saccharomyces cerevisiae; assay: Antifungal activity against Saccharomyces cerevisiae ATCC 9763 assessed as decrease in fungal cell growth at 0.78 to 12.5 mg/L incubated for 24 hrs by CLSI broth dilution method; assay type: functional; details: ATCC 9763, 24 h
In short: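 Yeast strain subcultured on Sabouraud dextrose agar for 24–48 h at 30 °C before testing. Compounds dissolved in DMSO.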

[2] = test system: Candida parapsilosis; assay: Antifungal activity against Candida parapsilosis ATCC 22019 assessed as diameter of zone inhibition incubated for 24 hrs by CLSI disc diffusion method; assay type: functional
In short: (§1)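 Yeast disc diffusion on Mueller-Hinton agar supplemented with 2% glucose and 0.5 mg/L methylene blue. Compounds in DMSO. Yeasts subcultured on Sabouraud dextrose agar before testing. Zones read after 35 °C, 24 h.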

[3] = test system: Acinetobacter baumannii; assay: Antibacterial activity against Acinetobacter baumannii ATCC 19606 assessed as fold reduction of MIC in presence of efflux pump inhibitor PAbetaN incubated for 18 hrs by broth microdilution method; assay type: functional
In short: (§2)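 MICs determined with and without PAβN at 50 mg/L in Mueller-Hinton broth containing 1 mM MgSO₄. 2-fold serial dilutions per CLSI. Fold change taken from the paired MICs after 35 °C, 18 h.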

[4] = test system: Klebsiella pneumoniae; details: ATCC 13883
[5] = test system: Enterobacter cloacae; assay: Antibacterial activity against Enterobacter cloacae DSM 6234 measured after 18 hrs by CLSI broth dilution method; assay type: functional; details: DSM 6234, 18 h
In short: (§3)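 Broth MIC in Mueller-Hinton II broth following CLSI, compounds dissolved in DMSO. Strains subcultured twice on tryptic soy agar before testing. Growth read after 35 °C, 18 h.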

[6] = test system: Bordetella bronchiseptica; assay: Antibacterial activity against Bordetella bronchiseptica ATCC 4617 assessed as diameter of zone inhibition measured after 18 hrs by CLSI disc diffusion method; assay type: functional
In short: (§4)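 Disc diffusion on Mueller-Hinton II agar. Compounds dissolved in DMSO. Strains stored at -80 °C and subcultured twice on tryptic soy agar before testing. Inhibition zones read after 35 °C, 18 h.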

[7] = test system: Candida parapsilosis; assay: Antifungal activity against Candida parapsilosis ATCC 22019 assessed as decrease in fungal cell growth at 0.78 to 12.5 mg/L incubated for 24 hrs by CLSI broth dilution method; assay type: functional; details: Lodderomyces parapsilosis, ATCC 22019, 24 h
In short: (§5)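 Yeast broth dilution in RPMI 1640 with 2% glucose, compounds in DMSO. Yeasts pre-grown on Sabouraud dextrose agar. Growth read after 35 °C, 24 h.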

[8] = test system: Saccharomyces cerevisiae; assay: Antifungal activity against Saccharomyces cerevisiae ATCC 9763 diameter of zone inhibition incubated for 24 hrs by CLSI disc diffusion method; assay type: functional
In short: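 Disc-diffusion run on Mueller-Hinton II agar with 2% glucose and 0.5 mg/L methylene blue, using compounds in DMSO. Yeast was precultured on Sabouraud dextrose agar (24–48 h, 30 °C). Zones read after 24 h at 35 °C.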

[9] = test system: Burkholderia cepacia; assay: Antibacterial activity against Burkholderia cepacia ATCC 25416 assessed as diameter of zone inhibition measured after 18 hrs by CLSI disc diffusion method; assay type: functional; in short: as §4
[10] = test system: Pichia kudriavzevii; assay: Antifungal activity against Candida krusei ATCC 6258 assessed as diameter of zone inhibition incubated for 24 hrs by CLSI disc diffusion method; assay type: functional; in short: as §1
[11] = test system: Serratia marcescens; details: ATCC 13880
[12] = test system: Staphylococcus aureus; assay: Antibacterial activity against Staphylococcus aureus ATCC 6538P measured after 18 hrs by CLSI broth dilution method; assay type: functional; in short: as §3
[13] = test system: Pseudomonas aeruginosa; assay: Antibacterial activity against Pseudomonas aeruginosa ATCC 27853 assessed as diameter of zone inhibition measured after 18 hrs by CLSI disc diffusion method; assay type: functional, organism-based; in short: as §4
[14] = test system: Bordetella bronchiseptica; assay: Antibacterial activity against Bordetella bronchiseptica ATCC 4617 measured after 18 hrs by CLSI broth dilution method; assay type: functional; details: ATCC 4617, 18 h; in short: as §3
[15] = test system: Pichia kudriavzevii; assay: Antifungal activity against Candida krusei ATCC 6258 assessed as decrease in fungal cell growth at 0.78 to 12.5 mg/L incubated for 24 hrs by CLSI broth dilution method; assay type: functional; details: ATCC 6258, 24 h; in short: as §5
[16] = test system: Enterococcus faecalis; assay: Antibacterial activity against Enterococcus faecalis ATCC 29212 measured after 18 hrs by CLSI broth dilution method; assay type: functional; details: ATCC 29212, 18 h; in short: as §3
[17] = test system: Staphylococcus epidermidis; assay: Antibacterial activity against Staphylococcus epidermidis ATCC 12228 assessed as diameter of zone inhibition measured after 18 hrs by CLSI disc diffusion method; assay type: functional; in short: as §4
[18] = test system: Escherichia coli; assay: Antibacterial activity against Escherichia coli ATCC 25922 measured after 18 hrs by CLSI broth dilution method; assay type: functional; details: ATCC 25922, 18 h; in short: as §3
[19] = test system: Candida tropicalis; assay: Antifungal activity against Candida tropicalis IBA 171 assessed as diameter of zone inhibition incubated for 24 hrs by CLSI disc diffusion method; assay type: functional; in short: as §1
[20] = test system: Candida tropicalis; assay: Antifungal activity against Candida tropicalis IBA 171 assessed as decrease in fungal cell growth at 0.78 to 12.5 mg/L incubated for 24 hrs by CLSI broth dilution method; assay type: functional; details: IBA 171, 24 h; in short: as §5
[21] = test system: Staphylococcus epidermidis; assay: Antibacterial activity against Staphylococcus epidermidis ATCC 12228 measured after 18 hrs by CLSI broth dilution method; assay type: functional; details: ATCC 12228, 18 h; in short: as §3
[22] = test system: Enterococcus faecalis; assay: Antibacterial activity against Enterococcus faecalis ATCC 29212 assessed as diameter of zone inhibition measured after 18 hrs by CLSI disc diffusion method; assay type: functional; in short: as §4
[23] = test system: Serratia marcescens; assay: Antibacterial activity against Serratia marcescens ATCC 13880 assessed as fold reduction of MIC in presence of efflux pump inhibitor PAbetaN incubated for 18 hrs by broth microdilution method; assay type: functional; in short: as §2
[24] = test system: Enterobacter cloacae; assay: Antibacterial activity against Enterobacter cloacae DSM 6234 assessed as diameter of zone inhibition measured after 18 hrs by CLSI disc diffusion method; assay type: functional; in short: as §4
[25] = Dissociation constant, pKa1 of compound in 0.1 M NaOH by potentiometric analysis; assay type: physicochemical
[26] = test system: Acinetobacter baumannii; assay: Antibacterial activity against Acinetobacter baumannii ATCC 19606 measured after 18 hrs by CLSI broth dilution method; assay type: functional; details: ATCC 19606, 18 h; in short: as §3
[27] = test system: Stenotrophomonas maltophilia; assay: Antibacterial activity against Stenotrophomonas maltophilia ATCC 13637 assessed as diameter of zone inhibition measured after 18 hrs by CLSI disc diffusion method; assay type: functional; in short: as §4
[28] = test system: Proteus mirabilis; assay: Antibacterial activity against Proteus mirabilis ATCC 12453 assessed as diameter of zone inhibition measured after 18 hrs by CLSI disc diffusion method; assay type: functional; in short: as §4
[29] = test system: Klebsiella pneumoniae; assay: Antibacterial activity against Klebsiella pneumoniae ATCC 13883 measured after 18 hrs by CLSI broth dilution method; assay type: functional; details: ATCC 13883, 18 h; in short: as §3
[30] = test system: Candida albicans; assay: Antifungal activity against Candida albicans ATCC 90028 assessed as decrease in fungal cell growth at 0.78 to 12.5 mg/L incubated for 24 hrs by CLSI broth dilution method; assay type: functional; details: ATCC 90028, 24 h; in short: as §5
[31] = test system: Candida albicans; assay: Antifungal activity against Candida albicans ATCC 90028 assessed as diameter of zone inhibition incubated for 24 hrs by CLSI disc diffusion method; assay type: functional; in short: as §1
[32] = test system: Staphylococcus aureus; assay: Antibacterial activity against Staphylococcus aureus ATCC 6538P assessed as diameter of zone inhibition measured after 18 hrs by CLSI disc diffusion method; assay type: functional; in short: as §4
[33] = test system: Proteus mirabilis; assay: Antibacterial activity against Proteus mirabilis ATCC 12453 measured after 18 hrs by CLSI broth dilution method; assay type: functional; details: ATCC 12453, 18 h; in short: as §3

| SMILES | MIC [1] | diameter of the inhibition zone (DIZ) [2] | fold change (FC) [3] | DIZ [4] | MIC [5] | diameter of the inhibition zone (DIZ) [6] | MIC [7] | diameter of the inhibition zone (DIZ) [8] | diameter of the inhibition zone (DIZ) [9] | diameter of the inhibition zone (DIZ) [10] | DIZ [11] | MIC [12] | diameter of the inhibition zone (DIZ) [13] | MIC [14] | MIC [15] | MIC [16] | diameter of the inhibition zone (DIZ) [17] | MIC [18] | diameter of the inhibition zone (DIZ) [19] | MIC [20] | further results |
| --- | --- | --- | --- | --- | --- | --- | --- | --- | --- | --- | --- | --- | --- | --- | --- | --- | --- | --- | --- | --- | --- |
| C[Si]1(C)OB(O)c2ccc(Cl)cc21 | 6.25 µg/mL (≈ 29.4 µM) | 18 mm | 16 | inactive | > 400 µg/mL | 11 mm | 25 µg/mL (≈ 118 µM) | 47 mm | 11 mm | 26 mm | inactive | 50 µg/mL (≈ 235 µM) | inactive | 400 µg/mL (≈ 1880 µM) | 25 µg/mL (≈ 118 µM) | 100 µg/mL (≈ 471 µM) | 33 mm | 400 µg/mL (≈ 1880 µM) | 15 mm | 6.25 µg/mL (≈ 29.4 µM) | MIC [21]: 25 µg/mL (≈ 118 µM); diameter of the inhibition zone (DIZ) [22]: 17 mm; fold change (FC) [23]: 16; diameter of the inhibition zone (DIZ) [24]: inactive; pKa [25]: 7.3; MIC [26]: 400 µg/mL (≈ 1880 µM); diameter of the inhibition zone (DIZ) [27]: 19 mm; diameter of the inhibition zone (DIZ) [28]: inactive; MIC [29]: 400 µg/mL (≈ 1880 µM); MIC [30]: 12.5 µg/mL (≈ 58.8 µM); diameter of the inhibition zone (DIZ) [31]: 28 mm; diameter of the inhibition zone (DIZ) [32]: 20 mm; MIC [33]: > 400 µg/mL |
| C[Si]1(C)OB(O)c2ccccc21 | 3.12 µg/mL (≈ 17.5 µM) | 11 mm | 4 | inactive | > 200 µg/mL | inactive | 25 µg/mL (≈ 140 µM) | 36 mm | inactive | inactive | inactive | 200 µg/mL (≈ 1120 µM) | inactive | > 200 µg/mL | 25 µg/mL (≈ 140 µM) | > 200 µg/mL | 28 mm | > 200 µg/mL | inactive | 25 µg/mL (≈ 140 µM) | MIC [21]: 50 µg/mL (≈ 281 µM); diameter of the inhibition zone (DIZ) [22]: inactive; fold change (FC) [23]: 0; diameter of the inhibition zone (DIZ) [24]: inactive; pKa [25]: 7.9; MIC [26]: > 200 µg/mL; diameter of the inhibition zone (DIZ) [27]: inactive; diameter of the inhibition zone (DIZ) [28]: inactive; MIC [29]: > 200 µg/mL; MIC [30]: 100 µg/mL (≈ 562 µM); diameter of the inhibition zone (DIZ) [31]: inactive; diameter of the inhibition zone (DIZ) [32]: inactive; MIC [33]: > 200 µg/mL |
